Read-outs that look alike come from different tables or passages of the source.

The subject of data set [1] is GABAARs. Conditions: ref Parakala et al., 2019; cited from earlier work.
For data set [2] the following is noted: cited from earlier work.
The test system of a further data set is synaptic GABAARs. The note with it: ref Wafford et al., 2009; Jensen et al., 2013; cited from earlier work.
Data set [3] addresses T1, human GABAAR α2β1γ2 (Homo sapiens, UniProt P18505+P18507+P47869). Nature of the data set: Voltage-clamp, modulation of GABA EC10 response in Xenopus laevis oocytes. Type of data set: cell-based. Conditions: maximum modulation of the GABA EC10 response, mean ± S.E.M. (n = 3).
In a further data set the target is human GABAAR α2β2γ2 (Homo sapiens, UniProt P18507+P47869+P47870). The data set is described as above. Type of data set: cell-based. The note with it: maximum modulation of the GABA EC10 response, mean ± S.E.M. (n = 3).
Chain of human GABAAR α2β2γ2 (P47869 29-451): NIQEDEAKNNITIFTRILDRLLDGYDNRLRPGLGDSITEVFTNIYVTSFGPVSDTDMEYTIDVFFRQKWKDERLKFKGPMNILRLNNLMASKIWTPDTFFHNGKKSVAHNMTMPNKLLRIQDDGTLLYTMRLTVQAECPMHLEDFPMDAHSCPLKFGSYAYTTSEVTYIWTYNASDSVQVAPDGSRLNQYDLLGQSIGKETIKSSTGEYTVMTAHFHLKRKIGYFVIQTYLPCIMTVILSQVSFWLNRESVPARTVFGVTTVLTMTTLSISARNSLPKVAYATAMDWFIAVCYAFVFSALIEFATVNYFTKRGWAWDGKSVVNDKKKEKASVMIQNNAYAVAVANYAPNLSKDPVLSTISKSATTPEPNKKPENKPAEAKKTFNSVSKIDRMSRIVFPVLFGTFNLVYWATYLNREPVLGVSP
Chain of human GABAAR α2β2γ2 (P47870 26-512): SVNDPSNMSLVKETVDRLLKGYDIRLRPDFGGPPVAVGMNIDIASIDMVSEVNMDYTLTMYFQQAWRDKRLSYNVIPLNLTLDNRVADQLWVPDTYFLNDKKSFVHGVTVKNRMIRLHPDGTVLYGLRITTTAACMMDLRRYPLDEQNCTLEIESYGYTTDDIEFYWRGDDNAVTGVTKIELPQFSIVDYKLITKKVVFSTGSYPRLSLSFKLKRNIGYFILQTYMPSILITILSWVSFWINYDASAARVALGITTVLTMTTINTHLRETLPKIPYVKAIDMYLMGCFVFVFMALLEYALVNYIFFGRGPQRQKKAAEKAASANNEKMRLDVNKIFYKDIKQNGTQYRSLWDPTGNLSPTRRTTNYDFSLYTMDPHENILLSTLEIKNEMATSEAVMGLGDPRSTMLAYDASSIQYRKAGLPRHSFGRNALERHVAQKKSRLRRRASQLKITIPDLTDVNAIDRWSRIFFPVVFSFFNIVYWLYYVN
Chain of human GABAAR α2β2γ2 (P18507 40-475): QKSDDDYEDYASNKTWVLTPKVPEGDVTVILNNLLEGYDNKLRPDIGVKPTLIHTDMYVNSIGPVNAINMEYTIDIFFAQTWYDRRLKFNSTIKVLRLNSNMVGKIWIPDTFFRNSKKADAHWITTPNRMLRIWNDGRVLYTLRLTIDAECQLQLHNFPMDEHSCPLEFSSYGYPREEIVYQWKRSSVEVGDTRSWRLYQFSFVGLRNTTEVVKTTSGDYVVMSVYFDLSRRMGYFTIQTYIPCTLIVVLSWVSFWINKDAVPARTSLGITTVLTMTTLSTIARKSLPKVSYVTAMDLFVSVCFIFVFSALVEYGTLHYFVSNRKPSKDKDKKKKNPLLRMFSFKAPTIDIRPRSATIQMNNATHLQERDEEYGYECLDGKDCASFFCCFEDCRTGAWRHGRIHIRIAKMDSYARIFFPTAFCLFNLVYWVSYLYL
For the next data set, the target named is human GABAAR α4β3δ (Homo sapiens, UniProt O14764+P28472+P48169). Nature of the data set: Voltage-clamp, modulation of GABA EC10 response in Xenopus laevis oocytes. The format is cell-based. Conditions: maximum modulation of the GABA EC10 response, mean ± S.E.M. (n = 3). A digest of the protocol: (§1)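 Human GABAAR subtypes expressed in Xenopus laevis oocytes. The GABA EC10 (the concentration giving 10% of the maximal GABA response) was determined for each oocyte. Test compound was pre-applied for 30 s, then co-applied with EC10 GABA. Response = (I GABA EC10 + modulator / I GABA EC10) × 100, where I = current. Concentration-effect data were fitted to a four-parameter logistic equation.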
Chain of human GABAAR α4β3δ (P48169 36-554): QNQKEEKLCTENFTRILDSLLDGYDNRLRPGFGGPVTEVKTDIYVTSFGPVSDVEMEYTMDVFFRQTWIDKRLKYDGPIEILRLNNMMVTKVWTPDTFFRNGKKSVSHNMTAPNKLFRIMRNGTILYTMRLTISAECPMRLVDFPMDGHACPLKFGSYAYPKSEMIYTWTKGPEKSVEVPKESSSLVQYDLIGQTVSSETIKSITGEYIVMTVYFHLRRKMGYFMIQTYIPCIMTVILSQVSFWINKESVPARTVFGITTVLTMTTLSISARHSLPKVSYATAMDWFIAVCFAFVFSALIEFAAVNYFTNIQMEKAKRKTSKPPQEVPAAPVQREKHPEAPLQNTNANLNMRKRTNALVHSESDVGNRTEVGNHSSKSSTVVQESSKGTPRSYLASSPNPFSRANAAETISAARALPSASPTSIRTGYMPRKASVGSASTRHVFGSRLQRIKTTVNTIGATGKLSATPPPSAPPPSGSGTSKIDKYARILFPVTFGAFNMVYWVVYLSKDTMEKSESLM
Chain of human GABAAR α4β3δ (P28472 26-473): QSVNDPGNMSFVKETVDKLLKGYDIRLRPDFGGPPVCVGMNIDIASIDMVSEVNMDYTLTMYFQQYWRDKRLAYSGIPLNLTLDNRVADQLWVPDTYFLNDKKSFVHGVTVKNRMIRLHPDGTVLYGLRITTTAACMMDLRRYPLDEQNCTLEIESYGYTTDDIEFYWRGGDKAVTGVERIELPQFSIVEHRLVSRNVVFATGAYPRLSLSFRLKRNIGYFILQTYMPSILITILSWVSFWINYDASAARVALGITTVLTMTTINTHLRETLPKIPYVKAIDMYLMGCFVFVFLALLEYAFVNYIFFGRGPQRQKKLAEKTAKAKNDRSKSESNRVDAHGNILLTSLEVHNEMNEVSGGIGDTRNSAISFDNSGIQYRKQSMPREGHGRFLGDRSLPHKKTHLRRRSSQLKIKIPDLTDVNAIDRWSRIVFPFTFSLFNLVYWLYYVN
Chain of human GABAAR α4β3δ (O14764 25-452): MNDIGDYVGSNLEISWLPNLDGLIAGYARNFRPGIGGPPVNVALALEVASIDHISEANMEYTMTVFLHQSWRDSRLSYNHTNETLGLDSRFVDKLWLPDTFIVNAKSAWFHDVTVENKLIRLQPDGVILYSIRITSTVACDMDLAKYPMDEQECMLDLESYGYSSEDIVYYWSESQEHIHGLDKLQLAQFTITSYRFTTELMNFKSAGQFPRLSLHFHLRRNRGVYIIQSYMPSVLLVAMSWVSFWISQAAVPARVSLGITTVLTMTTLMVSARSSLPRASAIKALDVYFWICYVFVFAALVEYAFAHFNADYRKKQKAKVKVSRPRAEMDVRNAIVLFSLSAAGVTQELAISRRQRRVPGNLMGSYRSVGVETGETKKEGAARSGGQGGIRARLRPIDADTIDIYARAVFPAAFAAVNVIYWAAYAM

A further data set concerns rodent seizure models. Conditions: ref Hogenkamp et al., 2014; cited from earlier work.
The target of another data set is human GABAAR α1β1γ2 (Homo sapiens, UniProt P14867+P18505+P18507). Nature of the data set: Voltage-clamp, modulation of GABA EC10 response in Xenopus laevis oocytes. Type of data set: cell-based. The note with it: maximum modulation of the GABA EC10 response, mean ± S.E.M. (n = 3). A digest of the protocol: as §1
Chain of human GABAAR α1β1γ2 (P14867 28-456): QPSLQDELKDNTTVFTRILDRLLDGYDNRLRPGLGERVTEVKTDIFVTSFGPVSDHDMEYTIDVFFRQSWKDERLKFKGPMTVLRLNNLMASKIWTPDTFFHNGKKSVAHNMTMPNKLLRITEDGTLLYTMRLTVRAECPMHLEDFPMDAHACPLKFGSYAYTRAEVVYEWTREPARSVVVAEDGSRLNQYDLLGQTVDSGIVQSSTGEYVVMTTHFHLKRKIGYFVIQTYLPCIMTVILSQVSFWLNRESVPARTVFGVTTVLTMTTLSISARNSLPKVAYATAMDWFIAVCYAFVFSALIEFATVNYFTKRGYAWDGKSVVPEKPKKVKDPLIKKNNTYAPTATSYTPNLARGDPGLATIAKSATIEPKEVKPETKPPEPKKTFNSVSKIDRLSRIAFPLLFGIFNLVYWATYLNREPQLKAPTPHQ
Chain of human GABAAR α1β1γ2 (P18505 26-474): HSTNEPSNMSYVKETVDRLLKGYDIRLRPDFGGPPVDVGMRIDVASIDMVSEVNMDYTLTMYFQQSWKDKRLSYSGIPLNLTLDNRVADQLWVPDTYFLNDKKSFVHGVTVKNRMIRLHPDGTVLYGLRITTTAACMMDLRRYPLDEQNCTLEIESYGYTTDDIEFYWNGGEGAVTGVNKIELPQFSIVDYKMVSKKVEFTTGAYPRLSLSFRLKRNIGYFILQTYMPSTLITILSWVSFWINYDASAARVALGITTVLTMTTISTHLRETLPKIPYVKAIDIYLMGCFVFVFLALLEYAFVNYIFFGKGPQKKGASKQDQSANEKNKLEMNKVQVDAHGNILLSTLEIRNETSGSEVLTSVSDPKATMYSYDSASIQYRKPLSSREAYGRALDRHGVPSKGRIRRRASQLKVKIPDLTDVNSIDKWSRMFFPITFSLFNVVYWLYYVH
Chain of human GABAAR α1β1γ2 (P18507 40-475): as the sequence (P18507 40-475) above
The next data set has as its target human GABAAR α1β2γ2 (Homo sapiens, UniProt P14867+P18507+P47870). The data set is described as above. The format is cell-based. Conditions: maximum modulation of the GABA EC10 response, mean ± S.E.M. (n = 3). In short, it runs like this:
as §1

The subject of the next data set is humans. Conditions: 500 mg intravenously (iv.); ref Merryman et al., 1954; cited from earlier work.
Another data set deals with traumatic brain injury. Conditions: ref Wright et al., 2014, Skolnick et al.; cited from earlier work.
Data set [4] addresses extrasynaptic (α4β2δ) GABAARs (Mus musculus, UniProt P22933+P63137+Q9D6F4). Nature of the data set: Tonic current. Type of data set: cell-based. The note with it: 1 μM; VB neuron of P21 mouse; reversed by bicuculline 20 μM. A digest of the protocol:
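Holding current was taken from the same −70 mV VB neuron recordings in P21 mouse horizontal slices. All-points histograms of holding current were compared under control, after test compound (1 μM), and after co-application of bicuculline (20 μM).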

A further data set deals with PPD. The note with it: cited from earlier work.
The target in data set [5] is synaptic (α1β2γ2) GABAARs (Mus musculus, UniProt P22723+P62812+P63137). As to the kind of experiment: mIPSCs recorded from thalamic VB neurons in horizontal slice. The note with it: 1 μM, 10 min; VB neuron of P21 mouse, −70 mV. Type of data set: cell-based. In short, it runs like this:
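GABAAR mIPSCs were recorded at −70 mV from thalamic VB neurons in horizontal slices from P21 mice. Recordings were made under control conditions and after 10 min of test compound at 1 μM. mIPSC decay was examined.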

Data set [6] deals with patients with moderate to severe major depressive disorder. The note with it: oral treatment for 14 days; ref Gunduz-Bruce et al., 2019; cited from earlier work.
The conditions of data set [7]: rodents; ref Irwin et al., 2015; cited from earlier work.
Data set [8] concerns GABAARs. The note with it: ref Harrison and Simmonds, 1984; cited from earlier work.
The conditions of data set [9]: ref Harrison and Simmonds, 1984; cited from earlier work.
A further data set relates to hippocampal DGGNs. The note with it: ref Modgil et al., 2017, cited from earlier work.
Data set [10] concerns the target T1, human GABAAR α2β1γ2. Conditions: value marked #, ref Hogenkamp et al. (2014) and Carter et al. (1997); cited from earlier work.
In the next data set the test system is acute migraine. Conditions: in vivo; cited from earlier work.

T1 sequence (P47869 29-451): as the sequence (P47869 29-451) above
T1 sequence (P18505 26-474): as the sequence (P18505 26-474) above
T1 sequence (P18507 40-475): as the sequence (P18507 40-475) above
Chain of human GABAAR α1β2γ2 (P14867 28-456): as the sequence (P14867 28-456) above
Chain of human GABAAR α1β2γ2 (P47870 26-512): as the sequence (P47870 26-512) above
Chain of human GABAAR α1β2γ2 (P18507 40-475): as the sequence (P18507 40-475) above
Chain of synaptic (α1β2γ2) GABAARs (P62812 28-455): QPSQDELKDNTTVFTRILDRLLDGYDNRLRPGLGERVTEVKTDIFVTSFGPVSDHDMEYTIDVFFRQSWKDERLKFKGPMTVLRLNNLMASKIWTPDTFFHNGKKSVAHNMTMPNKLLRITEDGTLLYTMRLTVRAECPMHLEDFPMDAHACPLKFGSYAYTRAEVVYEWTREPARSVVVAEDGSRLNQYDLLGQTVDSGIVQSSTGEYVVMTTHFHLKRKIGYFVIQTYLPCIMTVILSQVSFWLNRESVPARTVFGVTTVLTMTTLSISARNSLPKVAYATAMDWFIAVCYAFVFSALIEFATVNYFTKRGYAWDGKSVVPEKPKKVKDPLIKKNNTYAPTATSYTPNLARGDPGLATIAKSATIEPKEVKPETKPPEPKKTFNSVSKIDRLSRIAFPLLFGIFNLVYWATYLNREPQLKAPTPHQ
Chain of synaptic (α1β2γ2) GABAARs (P63137 25-512 limits assumed): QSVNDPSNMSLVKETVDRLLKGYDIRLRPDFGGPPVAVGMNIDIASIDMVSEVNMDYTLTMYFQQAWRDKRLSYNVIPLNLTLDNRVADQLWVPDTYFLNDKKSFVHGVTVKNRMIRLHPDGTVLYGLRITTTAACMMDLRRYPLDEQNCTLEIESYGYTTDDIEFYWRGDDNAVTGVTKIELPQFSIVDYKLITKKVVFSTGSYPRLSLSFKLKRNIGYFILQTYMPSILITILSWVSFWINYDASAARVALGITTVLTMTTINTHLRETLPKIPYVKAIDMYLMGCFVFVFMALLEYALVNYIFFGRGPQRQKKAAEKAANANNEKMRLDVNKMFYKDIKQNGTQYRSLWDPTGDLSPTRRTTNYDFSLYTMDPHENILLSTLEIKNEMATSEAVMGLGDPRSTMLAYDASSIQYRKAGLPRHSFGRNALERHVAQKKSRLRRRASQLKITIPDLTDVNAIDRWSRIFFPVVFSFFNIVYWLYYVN
Chain of synaptic (α1β2γ2) GABAARs (P22723 39-474): as the sequence (P18507 40-475) above

With `C=C[C@]12CCC(=O)C=C1CC[C@H]1[C@@H]3CC[C@H](C(C)=O)[C@@]3(C)CC[C@@H]12` [ORG OD 02-0], in the data set on GABAARs [1], the “direct interaction with GABAARs” value was “no direct interaction with GABAARs”.
In the case of `CCOC(=O)Nc1ccc(NCc2c(C)cc(C)cc2C)cc1N` [AA29504], the “ratio of brain to plasma levels” value in data set [2] (ref Hoestgaard-Jensen et al., 2010) is “favorable ratio of brain to plasma levels”.
`O=C(Nc1c(-c2cccs2)nc2ccccn12)c1ccc(Cl)cc1` [DS2]: the “activity on synaptic GABAARs” value in the data set with synaptic GABAARs was “no activity”. In data set [2] (ref Wafford et al., 2009, Jensen et al., 2013), the CNS penetration result is recorded as “poor CNS penetration”.
For `C[C@@]1(O)CC[C@@]2(C)[C@@H](CC[C@@H]3[C@@H]2CC[C@]2(C)[C@@H](c4cc(CO)on4)CC[C@@H]32)C1` [UCI-50027, 3-[3α-hydroxy-3β-methyl-5α-androstan-17β-yl]-5-(hydroxymethyl)isoxazole], the “Max Mod ± SEM” value is reported as 277 ± 47 % control at human GABAAR α2β1γ2 [3]; 595 ± 176 % control on human GABAAR α2β2γ2; 919 ± 229 % control at human GABAAR α4β3δ; 472 ± 84 % control on human GABAAR α1β1γ2; 587 ± 91 % control at human GABAAR α1β2γ2. For the same molecule, the anticonvulsant/anxiolytic therapeutic index entry in the data set with rodent seizure models is “greater anticonvulsant/anxiolytic therapeutic index than ganaxolone”.
With `CC(=O)[C@H]1CC[C@H]2[C@@H]3CCC4=CC(=O)CC[C@]4(C)[C@H]3CC[C@]12C` [progesterone], the effect in humans entry in the data set on humans is “anesthetic effect”. Moreover, the “outcome in phase III trials, moderate to severe traumatic brain injury” value with traumatic brain injury was “failed to meet primary criteria”.
For the molecule `C[C@@]1(O)CC[C@H]2[C@H](CC[C@@H]3[C@@H]2CC[C@]2(C)[C@@H](C(=O)Cn4cc(C#N)cn4)CC[C@@H]32)C1` [SAGE-217, 3alpha-Hydroxy-3beta-methyl-21-(4-cyano-1H-pyrazol-1’-yl)-19-nor-5beta-pregnan-20-one], the “Max Mod ± SEM” value on human GABAAR α2β1γ2 [3] stood at 851 ± 93 % control; on human GABAAR α2β2γ2, 1355 ± 173 % control; at human GABAAR α4β3δ, 783 ± 122 % control; at human GABAAR α1β1γ2 it was 488 ± 33 % control; on human GABAAR α1β2γ2, 823 ± 353 % control. For the same molecule, the tonic current result in data set [4] is “enhance the tonic current”. Moreover, in the data set with PPD (30 mg p.o. once a day for 14 days, reported by Sage), the “outcome of phase II study” value is “positive results”. The “duration of miniature inhibitory postsynaptic currents (mIPSCs)” value in data set [5] is reported as “greatly prolong”. The depressive symptoms result in data set [6] was “effective in reducing depressive symptoms”. Besides, the main side effects result in data set [6] is “dizziness and somnolence/sedation”.
Consider `CC(=O)[C@H]1CC[C@H]2[C@@H]3CC[C@H]4C[C@H](O)CC[C@]4(C)[C@H]3CC[C@]12C` [AlloP, 5α-pregnan-3α-ol-20-one], for which the “Max Mod ± SEM” value was 878 ± 211 % control at human GABAAR α2β1γ2 [3]; 485 ± 257 % control on human GABAAR α2β2γ2; 1401 ± 88 % control at human GABAAR α4β3δ; 817 ± 62 % control on human GABAAR α1β1γ2; 909 ± 68 % control on human GABAAR α1β2γ2. Besides, the “brain concentration relative to that in plasma” value in data set [7] is on record as 3 ×.
As to `CC(=O)[C@H]1CC[C@H]2[C@@H]3CC[C@H]4C[C@@H](O)CC[C@]4(C)[C@H]3C(=O)C[C@]12C` [betaxalone], in the data set with GABAARs [8], the “effect on GABAARs” value is on record as “no effect”. The behavioural effect result in [9] is “behaviourally inert”.
As for `CC(=O)[C@H]1CC[C@H]2[C@@H]3CC[C@H]4C[C@](C)(O)CC[C@]4(C)[C@H]3CC[C@]12C` [Ganaxolone, 3alpha-hydroxy-3beta-methyl-5alpha-pregnan-20-one], the “Max Mod ± SEM” value at human GABAAR α2β2γ2 was 646 ± 254 % control; on human GABAAR α4β3δ it was 1710 ± 534 % control; on human GABAAR α1β1γ2 it was 1006 ± 241 % control; at human GABAAR α2β1γ2 [10], 700 ± 50^# % control; at human GABAAR α1β2γ2 it was 1151 ± 367 % control. Moreover, the “sustained enhancement of tonic conductance” value in the data set on hippocampal DGGNs (in contrast to allopregnanolone) was “did not produce a sustained enhancement”. Besides, in the data set with hippocampal DGGNs, the “acute effect on tonic current” value was “acutely increased the tonic current”. In addition, in the data set with PPD (oral (p.o) dose of 1175 mg once per day for 28 days, ref trade press), the “outcome in PPD, preliminary findings” value was “not meeting primary endpoints”. Moreover, in the data set on acute migraine, the “outcome in phase II trials, acute migraine” value is “failed to demonstrate efficacy”.

The values above are taken from article PMC7231973 (Neurobiology of Stress, 2019).
